Active and inactive are the calls of the source.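 Rule for the calls: active = cytotoxic compound whose concentration leaving half the cells alive is below 5 µM in either medium; inactive = the rest.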
Test: viability loss of mouse T cells – cell-based, absorbance, serum-free and serum media, cytotoxicity control for PAFAH2 inhibitor project, late-stage follow-up (AID 504511)
Conditions: BW5147 murine T cells viability, WST-1 absorbance
Summary of the method: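 test system = BW5147-derived murine T cells | medium = RPMI without or with fetal calf serum | timing = 48 h compound exposure of cells at 37 °C | signal = WST-1 absorbance | replicates = quadruplicate wells per concentration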

SMILES	CC50 (serum-free media)	CC50 (with FCS)
O=C(N1CCCC1)n1ncc(-c2ccc(Oc3ccccc3)cc2)n1	48 µM (inactive)	> 50 µM (inactive)
O=C(N1CCCC1)n1ncc(-c2ccc(-c3ccccc3)cc2)n1	35 µM (inactive)	> 50 µM (inactive)

— PubChem BioAssay AID504511 (The Scripps Research Institute Molecular Screening Center, 2011)
